Data: ChEMBL document CHEMBL1143221, “Two-carbon-elongated HIV-1 protease inhibitors with a tertiary-alcohol-containing transition-state mimic” (J Med Chem, 2008)

How the values were obtained:
[1] = tested on: Human immunodeficiency virus 1; assay: Antiviral activity against HIV1 in MT4 cells by XTT assay; assay type: functional, organism-based; conditions: Human immunodeficiency virus 1, MT4
[2] = Cytotoxicity against human MT4 cells; assay type: cell-based
Protease = Protease (Human immunodeficiency virus 1, UniProt Q9YQ12); assay: Inhibition of HIV1 protease expressed in Escherichia coli
[3] = Permeability from apical to basolateral side of human Caco-2 cell membrane; assay type: ADME, cell-based
[4] = Metabolic stability in human liver microsomes after 30 mins; assay type: ADME, Microsome; conditions: read-out: Stability
In short: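 Test compound incubated with human liver microsomes for 30 min at 37 °C. Read-out is percent parent compound remaining.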

Sequence of Protease (Q9YQ12 whole entry): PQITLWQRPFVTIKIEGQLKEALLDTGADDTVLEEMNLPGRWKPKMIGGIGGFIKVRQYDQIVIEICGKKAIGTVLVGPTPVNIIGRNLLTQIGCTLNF

With `COC(=O)N[C@H](C(=O)NN(CCC[C@](O)(Cc1ccccc1)C(=O)N[C@H]1c2ccccc2C[C@H]1O)Cc1ccc(Br)cc1)C(C)(C)C` the EC50 [1] was greater than 10000 nM, the CC50 [2] was greater than 10000 nM and the Ki (Protease) was 420 nM. The Papp A→B [3] was greater than 20 ×10⁻⁶ cm/s.

Work on `COC(=O)N[C@H](C(=O)NN(CCC[C@@](O)(Cc1ccccc1)C(=O)N[C@H]1c2ccccc2C[C@H]1O)Cc1ccccc1)C(C)(C)C` yielded an EC50 [1] of 1200 nM, a CC50 [2] greater than 10000 nM and a Ki (Protease) of 5.7 nM. The Papp A→B [3] was less than 20 ×10⁻⁶ cm/s.

For `COC(=O)N[C@H](C(=O)NN(CCC[C@@](O)(Cc1ccccc1)C(=O)N[C@H]1c2ccccc2C[C@H]1O)Cc1ccc(Br)cc1)C(C)(C)C`, the EC50 [1] was 850 nM, the CC50 [2] was greater than 10000 nM and the Papp A→B [3] was greater than 20 ×10⁻⁶ cm/s.

`COC(=O)N[C@H](C(=O)NN(CCC[C@@](O)(Cc1ccccc1)C(=O)N[C@H]1c2ccccc2C[C@H]1O)Cc1ccc(N2CCOCC2)cc1)C(C)(C)C` showed an EC50 [1] of 500 nM, a CC50 [2] greater than 10000 nM and a Ki (Protease) of 3.6 nM.

Work on `COC(=O)N[C@H](C(=O)NN(Cc1ccc(Br)cc1)C[C@](O)(Cc1ccccc1)C(=O)N[C@H]1c2ccccc2C[C@H]1O)C(C)(C)C` yielded an EC50 [1] of 1100 nM.

For `COC(=O)N[C@H](C(=O)NN(CCC[C@@](O)(Cc1ccccc1)C(=O)N[C@H]1c2ccccc2C[C@H]1O)Cc1ccc(CN2CCOCC2)cc1)C(C)(C)C`, the EC50 [1] was 880 nM, the CC50 [2] was greater than 10000 nM and the Ki (Protease) was 11 nM.

In the case of `COC(=O)N[C@H](C(=O)NN(CCC[C@@](O)(Cc1ccccc1)C(=O)N[C@H]1c2ccccc2C[C@H]1O)Cc1ccc(-c2ccncc2)cc1)C(C)(C)C`, the EC50 [1] is reported as 170 nM, the CC50 [2] is reported as greater than 10000 nM and the Ki (Protease) is reported as 2.8 nM. For the same compound, the remaining at 0.5 h [4] was 94% and the Papp A→B [3] was less than 20 ×10⁻⁶ cm/s.

`COC(=O)N[C@H](C(=O)NN(CCC[C@@](O)(Cc1ccccc1)C(=O)N[C@H]1c2ccccc2C[C@H]1O)Cc1ccc(-c2ccccc2)cc1)C(C)(C)C` showed an EC50 [1] of 780 nM, a CC50 [2] of 7500 nM and a Ki (Protease) of 7.3 nM. It also gave a Papp A→B [3] greater than 20 ×10⁻⁶ cm/s.

Compound `COC(=O)N[C@H](C(=O)NN(CCC[C@@](O)(Cc1ccccc1)C(=O)N[C@H]1c2ccccc2C[C@H]1O)Cc1ccc(C#N)cc1)C(C)(C)C` has an EC50 [1] of 1200 nM, a CC50 [2] greater than 10000 nM and a Ki (Protease) of 2.9 nM.

`COC(=O)N[C@H](C(=O)NN(CCC[C@@](O)(Cc1ccccc1)C(=O)N[C@H]1c2ccccc2C[C@H]1O)Cc1ccc(-c2cncnc2)cc1)C(C)(C)C` showed an EC50 [1] of 220 nM, a CC50 [2] greater than 10000 nM and a Ki (Protease) of 2.4 nM.

`COC(=O)N[C@H](C(=O)NN(CCC[C@@](O)(Cc1ccccc1)C(=O)N[C@H]1c2ccccc2C[C@H]1O)Cc1ccc(OCc2cnc(Cl)s2)cc1)C(C)(C)C` gave an EC50 [1] of 600 nM and a CC50 [2] greater than 10000 nM.

Work on `COC(=O)N[C@H](C(=O)NN(CCC[C@@](O)(Cc1ccccc1)C(=O)N[C@H]1c2ccccc2C[C@H]1O)Cc1ccc(I)cc1)C(C)(C)C` yielded an EC50 [1] of 820 nM, a CC50 [2] greater than 10000 nM and a Ki (Protease) of 4.5 nM.

With `COC(=O)N[C@H](C(=O)NN(CCC[C@@](O)(Cc1ccccc1)C(=O)N[C@H]1c2ccccc2C[C@H]1O)Cc1ccc(N(C)C)cc1)C(C)(C)C` the EC50 [1] was 980 nM, the CC50 [2] was greater than 10000 nM and the Ki (Protease) was 4.9 nM.

For `COC(=O)N[C@H](C(=O)NN(Cc1ccc(-c2cccnc2)cc1)C[C@](O)(Cc1ccccc1)C(=O)N[C@H]1c2ccccc2C[C@H]1O)C(C)(C)C`, the EC50 [1] was 180 nM and the CC50 [2] was greater than 10000 nM.

`COC(=O)N[C@H](C(=O)NN(CCC[C@@](O)(Cc1ccccc1)C(=O)N[C@H]1c2ccccc2C[C@H]1O)Cc1ccc(-c2cccnc2)cc1)C(C)(C)C` gave an EC50 [1] of 190 nM, a CC50 [2] greater than 10000 nM and a Ki (Protease) of 3.6 nM. For the same compound, the remaining at 0.5 h [4] was 94% and the Papp A→B [3] was less than 20 ×10⁻⁶ cm/s.

For `COC(=O)N[C@H](C(=O)NN(CCC[C@@](O)(Cc1ccccc1)C(=O)N[C@H]1c2ccccc2C[C@H]1O)Cc1ccc(Cl)cc1)C(C)(C)C`, the EC50 [1] was 910 nM, the CC50 [2] was greater than 10000 nM and the Ki (Protease) was 3.4 nM.

Compound `COC(=O)N[C@H](C(=O)NN(CCC[C@@](O)(Cc1ccccc1)C(=O)N[C@H]1c2ccccc2C[C@H]1O)Cc1ccc(-c2nc(C(C)(C)C)cs2)cc1)C(C)(C)C` has an EC50 [1] of 1000 nM, a CC50 [2] greater than 10000 nM and a Ki (Protease) of 24 nM.

Compound `COC(=O)N[C@H](C(=O)NN(CCC[C@](Cc1ccccc1)(O[Si](C)(C)C(C)(C)C)C(=O)N[C@H]1c2ccccc2C[C@H]1O)Cc1ccc(Br)cc1)C(C)(C)C` has an EC50 [1] greater than 10000 nM, a CC50 [2] of 5800 nM and a Ki (Protease) of 190 nM.

In the case of `COC(=O)N[C@H](C(=O)NN(CCC[C@@](O)(Cc1ccccc1)C(=O)N[C@H]1c2ccccc2C[C@H]1O)Cc1ccc(-c2nccs2)cc1)C(C)(C)C`, the EC50 [1] is reported as 210 nM, the CC50 [2] is reported as greater than 10000 nM and the Ki (Protease) is reported as 2.3 nM. It also gave a Papp A→B [3] greater than 20 ×10⁻⁶ cm/s.

`COC(=O)N[C@H](C(=O)NN(CCC[C@@](O)(Cc1ccccc1)C(=O)N[C@H]1c2ccccc2C[C@H]1O)Cc1ccc(-c2csc(C)n2)cc1)C(C)(C)C` showed an EC50 [1] of 510 nM, a CC50 [2] greater than 10000 nM and a Ki (Protease) of 3.5 nM.

In the case of `COC(=O)N[C@H](C(=O)NN(CCC[C@@](O)(Cc1ccccc1)C(=O)N[C@H]1c2ccccc2C[C@H]1O)Cc1ccc(-c2noc(C)n2)cc1)C(C)(C)C`, the EC50 [1] is reported as 190 nM, the CC50 [2] is reported as greater than 10000 nM and the Ki (Protease) is reported as 3.6 nM.

`COC(=O)N[C@H](C(=O)NN(CCC[C@@](O)(Cc1ccccc1)C(=O)N[C@H]1c2ccccc2C[C@H]1O)Cc1ccc(-c2ccsc2)cc1)C(C)(C)C` gave an EC50 [1] of 560 nM, a CC50 [2] greater than 10000 nM and a Ki (Protease) of 10 nM.

`COC(=O)N[C@H](C(=O)NN(CCC[C@@](O)(Cc1ccccc1)C(=O)N[C@H]1c2ccccc2C[C@H]1O)Cc1ccc(-n2ccnc2)cc1)C(C)(C)C` showed an EC50 [1] of 170 nM, a CC50 [2] greater than 10000 nM and a Ki (Protease) of 3.3 nM.

For `COC(=O)N[C@H](C(=O)NN(CCC[C@](Cc1ccccc1)(O[Si](C)(C)C(C)(C)C)C(=O)N[C@H]1c2ccccc2C[C@H]1O[Si](C)(C)C(C)(C)C)Cc1ccc(Br)cc1)C(C)(C)C`, the EC50 [1] was greater than 10000 nM, the CC50 [2] was greater than 10000 nM and the Ki (Protease) was 980 nM.

`COC(=O)N[C@H](C(=O)NN(CCC[C@@](O)(Cc1ccccc1)C(=O)N[C@H]1c2ccccc2C[C@H]1O)Cc1ccc(F)cc1)C(C)(C)C` showed an EC50 [1] of 980 nM, a CC50 [2] greater than 10000 nM and a Ki (Protease) of 6.7 nM.

`COC(=O)N[C@H](C(=O)NN(Cc1ccc(Br)cc1)C(=O)CC[C@@](O)(Cc1ccccc1)C(=O)N[C@H]1c2ccccc2C[C@H]1O)C(C)(C)C` showed an EC50 [1] greater than 10000 nM and a CC50 [2] greater than 10000 nM.

Work on `COC(=O)N[C@H](C(=O)NN(CCC[C@@](O)(Cc1ccccc1)C(=O)N[C@H]1c2ccccc2C[C@H]1O)Cc1ccc(-c2cn3ccsc3n2)cc1)C(C)(C)C` yielded an EC50 [1] of 480 nM, a CC50 [2] greater than 10000 nM and a Ki (Protease) of 2.3 nM.

Work on `COC(=O)N[C@H](C(=O)NN(CCC[C@@](O)(Cc1ccccc1)C(=O)N[C@H]1c2ccccc2C[C@H]1O)CC(C)C)C(C)(C)C` yielded an EC50 [1] of 1800 nM, a CC50 [2] greater than 10000 nM and a Ki (Protease) of 6.8 nM.

Work on `COC(=O)N[C@H](C(=O)NN(CCC[C@@](O)(Cc1ccccc1)C(=O)N[C@H]1c2ccccc2C[C@H]1O)Cc1ccc(-c2ccccn2)cc1)C(C)(C)C` yielded an EC50 [1] of 470 nM, a CC50 [2] greater than 10000 nM and a Ki (Protease) of 2.8 nM.

With `CC(C)(C)NC(=O)[C@@H]1CN(Cc2cccnc2)CCN1C[C@@H](O)C[C@@H](Cc1ccccc1)C(=O)N[C@H]1c2ccccc2C[C@H]1O` the EC50 [1] was 41 nM.

In the case of `COC(=O)N[C@H](C(=O)N[C@@H](Cc1ccccc1)[C@@H](O)CN(Cc1ccc(-c2ccccn2)cc1)NC(=O)[C@@H](NC(=O)OC)C(C)(C)C)C(C)(C)C` [ATAZANAVIR], the EC50 [1] is reported as 3.9 nM and the Ki (Protease) is reported as 2.7 nM.
